Experimental data taken from ChEMBL document CHEMBL4190389, “Synthesis and activity of di- or trisubstituted N-(phenoxyalkyl)- or N-{2-[2-(phenoxy)ethoxy]ethyl}piperazine derivatives on the central nervous system” (Bioorg Med Chem Lett, 2018).
Calls of active or inactive are those of the source. No cut-off for these calls is given here.

Tests used:
D(2) dopamine receptor [1] = molecular target: T1, D(2) dopamine receptor (Homo sapiens, UniProt P14416); experiment: Agonist activity at human D2 receptor expressed in CHO-K1 cells co-expressing Galphaqi5 assessed as increase in calcium mobilization measured for 30 secs by aequorin-derived luminescence assay; format: functional, cell-based
T1 sequence (P14416 whole entry): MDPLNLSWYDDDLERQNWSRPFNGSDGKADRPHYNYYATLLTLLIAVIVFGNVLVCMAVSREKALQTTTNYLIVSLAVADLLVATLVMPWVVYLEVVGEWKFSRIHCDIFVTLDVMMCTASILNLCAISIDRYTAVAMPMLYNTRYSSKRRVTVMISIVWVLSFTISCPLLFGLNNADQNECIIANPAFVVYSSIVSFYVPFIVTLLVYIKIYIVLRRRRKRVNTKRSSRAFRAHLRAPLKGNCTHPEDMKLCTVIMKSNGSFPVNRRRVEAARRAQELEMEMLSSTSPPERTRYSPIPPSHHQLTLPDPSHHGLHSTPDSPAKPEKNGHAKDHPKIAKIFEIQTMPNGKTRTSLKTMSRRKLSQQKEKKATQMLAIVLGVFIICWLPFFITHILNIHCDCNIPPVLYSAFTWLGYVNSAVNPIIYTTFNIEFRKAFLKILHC

[2] = molecular target: T2, 5-hydroxytryptamine receptor 7 (Homo sapiens, UniProt P34969); experiment: Agonist activity at human 5-HT7 receptor expressed in CHO-K1 cells assessed as increase in serotonin-induced cAMP level after 1 hr by TR-FRET assay relative to serotonin; format: functional, cell-based
T2 sequence (P34969 whole entry): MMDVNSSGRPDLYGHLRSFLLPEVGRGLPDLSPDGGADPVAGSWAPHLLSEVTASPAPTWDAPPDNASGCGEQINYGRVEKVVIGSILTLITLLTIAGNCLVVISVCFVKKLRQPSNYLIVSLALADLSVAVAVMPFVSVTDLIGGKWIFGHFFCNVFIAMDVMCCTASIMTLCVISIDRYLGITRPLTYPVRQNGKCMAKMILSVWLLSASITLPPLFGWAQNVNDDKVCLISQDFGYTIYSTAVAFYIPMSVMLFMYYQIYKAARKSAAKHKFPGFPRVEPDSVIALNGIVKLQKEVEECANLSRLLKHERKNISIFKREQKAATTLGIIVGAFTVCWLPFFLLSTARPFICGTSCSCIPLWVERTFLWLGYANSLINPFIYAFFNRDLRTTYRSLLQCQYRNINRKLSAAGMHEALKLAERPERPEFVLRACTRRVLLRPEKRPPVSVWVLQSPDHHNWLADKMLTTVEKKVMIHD

Mus musculus [3] = experiment: Antidepressant-like activity in Albino Swiss CD-1 mouse assessed as immobility time at 5 mg/kg, ip administered 30 mins prior to test measured for last 4 mins of 6 mins observation by forced swim test (reference value: 153.9 to 201.9 secs); format: functional
[4] = molecular target: 5-hydroxytryptamine receptor 6 (Homo sapiens, UniProt P50406); experiment: Displacement of [3H]LSD from recombinant human 5-HT6 receptor expressed in CHO cells cell membranes after 60 mins by liquid scintillation counting method
Chain of 5-hydroxytryptamine receptor 6 (P50406 whole entry): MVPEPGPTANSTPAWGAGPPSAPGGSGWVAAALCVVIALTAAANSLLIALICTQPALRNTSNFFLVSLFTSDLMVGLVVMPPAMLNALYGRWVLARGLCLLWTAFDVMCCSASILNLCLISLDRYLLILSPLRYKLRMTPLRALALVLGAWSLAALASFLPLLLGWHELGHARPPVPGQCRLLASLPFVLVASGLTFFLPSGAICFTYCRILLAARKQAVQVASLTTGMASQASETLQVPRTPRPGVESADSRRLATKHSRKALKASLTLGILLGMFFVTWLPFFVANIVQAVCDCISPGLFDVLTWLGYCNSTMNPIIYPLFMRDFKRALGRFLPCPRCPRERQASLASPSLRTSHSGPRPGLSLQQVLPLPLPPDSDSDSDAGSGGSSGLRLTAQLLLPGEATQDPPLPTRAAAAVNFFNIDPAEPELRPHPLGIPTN

[5] = molecular target: T3, 5-hydroxytryptamine receptor 2A (Homo sapiens, UniProt P28223); experiment: biochemical; format: cell-based, HEK293
T3 sequence (P28223 whole entry): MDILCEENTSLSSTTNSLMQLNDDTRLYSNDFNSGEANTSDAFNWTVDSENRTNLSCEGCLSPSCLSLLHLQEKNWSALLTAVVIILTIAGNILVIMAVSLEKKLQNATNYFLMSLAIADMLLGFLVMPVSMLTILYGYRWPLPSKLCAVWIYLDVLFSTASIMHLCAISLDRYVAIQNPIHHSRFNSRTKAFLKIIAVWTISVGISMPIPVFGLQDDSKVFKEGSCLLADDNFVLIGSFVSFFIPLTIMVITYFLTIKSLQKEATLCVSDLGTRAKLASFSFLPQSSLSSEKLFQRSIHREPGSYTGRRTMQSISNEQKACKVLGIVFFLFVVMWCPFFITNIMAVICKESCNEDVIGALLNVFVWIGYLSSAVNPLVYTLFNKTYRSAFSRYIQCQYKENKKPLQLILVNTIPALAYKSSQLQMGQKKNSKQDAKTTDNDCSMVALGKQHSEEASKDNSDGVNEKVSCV

[6] = molecular target: T4, 5-hydroxytryptamine receptor 1A (Homo sapiens, UniProt P08908); experiment: (§1) Antagonist activity at human 5-HT1A receptor expressed in CHO-K1 cells co-expressing Galpha16 assessed as decrease in serotonin calcium mobilization preincubated for 25 mins followed by serotonin challenge measured for 30 secs by aequorin-derived luminescence assay; format: functional, cell-based
T4 sequence (P08908 whole entry): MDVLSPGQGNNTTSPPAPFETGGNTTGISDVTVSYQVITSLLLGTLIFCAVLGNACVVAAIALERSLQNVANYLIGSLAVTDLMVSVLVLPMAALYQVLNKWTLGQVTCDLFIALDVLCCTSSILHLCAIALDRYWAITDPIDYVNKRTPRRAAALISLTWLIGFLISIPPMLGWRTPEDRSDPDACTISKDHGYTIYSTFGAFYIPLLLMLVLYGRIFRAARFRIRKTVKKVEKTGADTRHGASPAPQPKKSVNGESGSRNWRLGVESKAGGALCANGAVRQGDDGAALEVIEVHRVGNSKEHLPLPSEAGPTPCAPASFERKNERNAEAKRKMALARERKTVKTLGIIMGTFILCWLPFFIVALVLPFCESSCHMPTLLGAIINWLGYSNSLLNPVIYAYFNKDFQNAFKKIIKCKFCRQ

[7] = molecular target: T5, 5-hydroxytryptamine receptor 1A (Homo sapiens) (UniProt P08908); experiment: as §1; format: functional, cell-based
T5 sequence (whole entry): T4 sequence (P08908 whole entry)

[8] = molecular target: T6, Alpha-1A adrenergic receptor (Homo sapiens, UniProt P35348); experiment: Displacement of [3H]prazosin from recombinant human alpha1 adrenoceptor expressed in CHO cell membranes after 30 mins by liquid scintillation counting method
T6 sequence (P35348 whole entry): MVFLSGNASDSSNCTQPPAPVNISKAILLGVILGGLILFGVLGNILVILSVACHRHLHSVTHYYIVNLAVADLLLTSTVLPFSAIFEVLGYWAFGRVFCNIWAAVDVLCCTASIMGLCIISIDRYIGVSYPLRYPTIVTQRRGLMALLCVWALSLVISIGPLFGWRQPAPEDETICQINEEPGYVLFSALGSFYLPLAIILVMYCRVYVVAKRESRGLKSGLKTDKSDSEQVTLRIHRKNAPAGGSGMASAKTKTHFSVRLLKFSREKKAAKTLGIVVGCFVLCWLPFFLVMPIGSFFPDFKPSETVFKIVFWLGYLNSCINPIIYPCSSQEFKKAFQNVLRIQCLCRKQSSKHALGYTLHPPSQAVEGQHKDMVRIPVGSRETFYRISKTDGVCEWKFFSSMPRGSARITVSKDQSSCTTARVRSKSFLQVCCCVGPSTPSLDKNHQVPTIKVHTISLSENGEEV

Mus musculus [9] = experiment: Anxiolytic-like activity in Albino Swiss CD-1 mouse assessed as increase in number of punished crossings at 5 to 10 mg/kg, ip administered for 30 mins prior to test measured for 1 min by four-plate test; format: functional, organism-based
Procedure, shortened: (§2)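 Four-plate test in mice, i.p., 30 min before test; vehicle 0.9% NaCl; doses 1.25–10 mg/kg; number of punished crossings counted; mean ± SEM, n = 8–10 mice per group; ANOVA F statistics.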

[10] = molecular target: T3, 5-hydroxytryptamine receptor 2A; experiment: Antagonist activity at human 5-HT2A receptor expressed in CHO-K1 cells co-expressing Galpha16 assessed as decrease in serotonin calcium mobilization preincubated for 30 mins followed by serotonin challenge measured for 30 secs by aequorin-derived luminescence assay; format: functional, cell-based
[11] = molecular target: T4, 5-hydroxytryptamine receptor 1A; experiment: Displacement of [3H]8-OH-DPAT from recombinant human 5-HT1A receptor expressed in HEK293 cell membranes after 60 mins by liquid scintillation counting method
D(2) dopamine receptor [12] = molecular target: T1, D(2) dopamine receptor; experiment: Agonist activity at human D2 receptor expressed in CHO-K1 cells co-expressing Galphaqi5 assessed as increase apomorphine-induced calcium mobilization measured for 30 secs by aequorin-derived luminescence assay relative to apomorphine; format: functional, cell-based
D(2) dopamine receptor [13] = molecular target: T1, D(2) dopamine receptor; experiment: Displacement of [3H]methylspiperonee from recombinant human D2 receptor expressed in HEK293 cells cell membranes after 60 mins by liquid scintillation counting method
[14] = molecular target: T5, 5-hydroxytryptamine receptor 1A (Homo sapiens); experiment: Agonist activity at human 5-HT1A receptor expressed in CHO-K1 cells co-expressing Galpha16 assessed as increase in calcium mobilization measured for 30 secs by aequorin-derived luminescence assay relative to serotonin; format: functional, cell-based
[15] = molecular target: T2, 5-hydroxytryptamine receptor 7; experiment: biochemical; format: cell-based, CHO
[16] = molecular target: T2, 5-hydroxytryptamine receptor 7; experiment: Antagonist activity at human 5-HT7 receptor expressed in CHO-K1 cells assessed as decrease in serotonin-induced cAMP level after 1 hr by TR-FRET assay relative to control; format: functional, cell-based
[17] = molecular target: T2, 5-hydroxytryptamine receptor 7; experiment: Antagonist activity at human 5-HT7 receptor expressed in CHO-K1 cells assessed as decrease in serotonin-induced cAMP level after 1 hr by TR-FRET assay; format: functional, cell-based
Mus musculus [18] = experiment: Toxicity in Albino Swiss CD-1 mouse assessed as effect on locomotory activity at 5 to 10 mg/kg, ip administered for 30 mins prior to test measured for 1 min; format: organism-based; conditions: in vivo
Procedure, shortened: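 Mice dosed i.p. 30 min before test; vehicle groups received 0.9% NaCl. Spontaneous locomotion scored as number of crossings during a 1-min session. Each dose compared with its own vehicle group by Student t-test; mean ± SEM, n = 8–10 mice per group.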

[19] = molecular target: T5, 5-hydroxytryptamine receptor 1A (Homo sapiens); experiment: Antagonist activity at human 5-HT1A receptor expressed in CHO-K1 cells co-expressing Galpha16 assessed as decrease in serotonin-induced calcium mobilization preincubated for 25 mins followed by serotonin challenge measured for 30 secs by aequorin-derived luminescence assay relative to control; format: functional, cell-based
Mus musculus [20] = experiment: Antidepressant-like activity in Albino Swiss CD-1 mouse assessed as immobility time at 20 mg/kg, ip administered 30 mins prior to test measured for last 4 mins of 6 mins observation by forced swim test (reference value: 153.9 to 201.9 secs); format: functional
Mus musculus [21] = experiment: Antidepressant-like activity in Albino Swiss CD-1 mouse assessed as immobility time at 10 mg/kg, ip administered 30 mins prior to test measured for last 4 mins of 6 mins observation by forced swim test (reference value: 153.9 to 201.9 secs); format: functional
Mus musculus [22] = experiment: Anxiolytic-like activity in Albino Swiss CD-1 mouse assessed as increase in number of punished crossings at 10 mg/kg, ip administered for 30 mins prior to test measured for 1 min by four-plate test; format: functional, organism-based; procedure, shortened: as §2
Mus musculus [23] = experiment: Anticonvulsant activity in ip dosed Albino Swiss CD-1 mouse assessed as dose required to protect against 50 Hz current-induced seizure; format: functional; conditions: Swiss CD-1, ip
Mus musculus [24] = experiment: Antiallodynic activity in oxaliplatin-induced Albino Swiss CD-1 mouse allodynia model assessed as effect on decrease in abnormal movement at 30 mg/kg, ip measured after 60 mins by cold plate test; format: functional, organism-based
[25] = Neurotoxicity in ip dosed Albino Swiss CD-1 mouse assessed as minimum dose required to induce motor impairment treated 30 mins prior to test by rotarod test; format: toxicity, organism-based; conditions: in vivo
Mus musculus [26] = experiment: Toxicity in Albino Swiss CD-1 mouse assessed as death at 15 to 100 mg/kg, ip; format: organism-based; conditions: in vivo
Procedure, shortened: (§3)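 Deaths counted in mice during maximal electroshock (MES) seizure testing after i.p. dosing, 6 mice per dose (3 or 1 at some top doses); recorded as number dead/number tested alongside protection and rotarod motor impairment (10 rpm); untreated control group included.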

[27] = Protection index, ratio of TD50 for motor impairment in ip dosed Swiss albino CD-1 mouse to ED50 for protection against 50 Hz current-induced seizures in ip dosed Swiss albino CD-1 mouse; format: toxicity, organism-based, Swiss CD-1; conditions: in vivo, read-out: Ratio TD50/ED50
Mus musculus [28] = experiment: Antiallodynic activity in oxaliplatin-induced Albino Swiss CD-1 mouse allodynia model assessed as effect on jumping at 30 mg/kg, ip measured after 60 mins by cold plate test; format: functional, organism-based
Mus musculus [29] = experiment: Antiallodynic activity in oxaliplatin-induced Albino Swiss CD-1 mouse allodynia model assessed as effect on hind paw licking at 30 mg/kg, ip measured after 60 mins by cold plate test; format: functional, organism-based
Mus musculus [30] = experiment: Antiallodynic activity in oxaliplatin-induced Albino Swiss CD-1 mouse allodynia model assessed as effect on shaking at 30 mg/kg, ip measured after 60 mins by cold plate test; format: functional, organism-based
Mus musculus [31] = experiment: Antinociceptive activity in STZ-induced Albino Swiss CD-1 mouse model of thermal-induced nociception assessed as increase in latency to respond with hind paw lick or jumping at 30 mg/kg, ip measured after 60 mins by hot plate test; format: functional, organism-based
Mus musculus [32] = experiment: Neurotoxicity in Albino Swiss CD-1 mouse assessed as motor impairment at 15 mg/kg, ip treated 30 mins prior to test by rotarod test; format: toxicity, organism-based; conditions: in vivo, 0.5 h
Mus musculus [33] = experiment: Anticonvulsant activity in Albino Swiss CD-1 mouse assessed as protection against 50 Hz current-induced seizure at 100 mg/kg, ip; format: functional, organism-based
Mus musculus [34] = experiment: Antiallodynic activity in STZ-induced Albino Swiss CD-1 mouse allodynia model assessed as increase in paw withdrawal latency time at 30 mg/kg, ip measured after 60 mins by Von Frey test; format: functional, organism-based
D(2) dopamine receptor [35] = molecular target: T1, D(2) dopamine receptor; experiment: Antagonist activity at human D2 receptor expressed in CHO-K1 cells co-expressing Galphaqi5 assessed as decrease in apomorphine-induced calcium mobilization preincubated for 30 mins followed by apomorphine challenge measured for 30 secs by aequorin-derived luminescence assay; format: functional, cell-based
Mus musculus [36] = experiment: Anxiolytic-like activity in Albino Swiss CD-1 mouse assessed as increase in number of punished crossings at 2.5 mg/kg, ip administered for 30 mins prior to test measured for 1 min by four-plate test; format: functional, organism-based; procedure, shortened: as §2
Mus musculus [37] = experiment: Toxicity in Albino Swiss CD-1 mouse assessed as effect on locomotory activity at 1.25 to 5 mg/kg, ip administered for 30 mins prior to test measured for 1 min; format: organism-based; conditions: in vivo
Mus musculus [38] = experiment: Anxiolytic-like activity in Albino Swiss CD-1 mouse assessed as increase in number of punished crossings at 5 mg/kg, ip administered for 30 mins prior to test measured for 1 min by four-plate test; format: functional, organism-based; procedure, shortened: as §2
Mus musculus [39] = experiment: Toxicity in Albino Swiss CD-1 mouse assessed as death at 20 to 40 mg/kg, ip; format: organism-based; conditions: in vivo; procedure, shortened: as §3

Compound	Emax [2] [%]	Time (Mus musculus [3]) [s]	Ki [4] [nM]	Ki [5] [nM]	IC50 [6] [nM]	Kb [7] [nM]	Ki [8] [nM]	IC50 [10] [nM]	Ki [11] [nM]	Emax (D(2) dopamine receptor [12]) [%]	Ki (D(2) dopamine receptor [13]) [nM]	Emax [14] [%]	Ki [15] [nM]	Emax [16] [%]	IC50 [17] [nM]	Kb [17] [nM]	Activity (Mus musculus [18])	Emax [19] [%]	Time (Mus musculus [20]) [s]	Time (Mus musculus [21]) [s]	also measured
Cc1cc(OCCCN2CCN(c3ccccc3)CC2)ccc1Cl.Cl.Cl	11	189.1	> 5000	76	291	71.5	93	85800	20	48	299	11	90	15	5790	2460	Non-Toxic	6	172.1	188.9	EC50 (D(2) dopamine receptor [1]): 757 nM; Activity (Mus musculus [9]): inactive
COc1ccc(N2CCN(CCCOc3c(C)cc(C)cc3C)CC2)cc1.Cl.Cl		179.9	> 5000	772	595	146	2120		146		4960	1	3030				Non-Toxic	8	183.9	202	Activity (Mus musculus [22]): Active; ED50 (Mus musculus [23]): 23.5 mg/kg; Activity (Mus musculus [24]): inactive; TD50 at 0.5 h [25]: 67.9 mg/kg; Activity (Mus musculus [26]): Non-Toxic; selectivity ratio [27]: 2.89; Activity (Mus musculus [28]): inactive; Activity (Mus musculus [29]): inactive; Activity (Mus musculus [30]): inactive; Activity (Mus musculus [31]): inactive; Activity (Mus musculus [32]): Non-Toxic; Activity (Mus musculus [33]): Active; Activity (Mus musculus [34]): Active
COc1ccccc1N1CCN(CCOCCOc2c(C)cc(C)cc2C)CC1.Cl.Cl	11	138.5	2430	245	56.8	13.9	15	18200	5	1	189	3	70	3	1840	783		20	150.6	131.3	ED50 (Mus musculus [23]): 26.3 mg/kg; TD50 at 0.5 h [25]: 31.5 mg/kg; IC50 (D(2) dopamine receptor [35]): 82 nM; Kb (D(2) dopamine receptor [35]): 24.4 nM; selectivity ratio [27]: 1.19; Activity (Mus musculus [36]): Active; Activity (Mus musculus [37]): Non-Toxic; Activity (Mus musculus [38]): Active; Activity (Mus musculus [39]): Non-Toxic
